Test results reported in ChEMBL document CHEMBL1124378, “Synthesis and pharmacological evaluation of a series of 4-piperazinylpyrazolo[3,4-b]- and -[4,3-b][1,5]benzodiazepines as potential anxiolytics” (J Med Chem, 1989).

Legend:
Mus musculus [1] = assay: Dose below which no catalepsy was observed at any time period (following p.o. dosing); format: functional
Outline: (§1)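 CFW mice (21-23 g), three per group, dosed orally in water or 0.5% carboxymethylcellulose. Checked at 0.25, 2.5 and 5.0 h for holding one hind limb on a 2-cm rubber bung and staying on a vertical grid, judged against a control by a trained observer.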

Mus musculus [2] = assay: Compound administered perorally was evaluated for the hypothermia (rectal temperature ) in mice; format: functional
Outline: (§2)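 Groups of three CFW mice (21-23 g) received oral compound in water or 0.5% carboxymethylcellulose. Rectal temperature was taken at 0.25, 2.5 and 5.0 h. Mean change from the group's initial mean was summed over the three times. Hypothermia scored if the summed reduction was >4 °C.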

Rattus norvegicus [3] = assay: Rotarod response in rat to assess muscular incoordination (following p.o. dosing); format: functional
Outline: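 Male Olac-Wistar rats (140-150 g), five per group, fed ad libitum, dosed orally. Tested 1 and 2 h later on a horizontal rod (2 rpm, 32 mm diameter), maximum 30 s. Mean time compared with vehicle controls by Mann-Whitney U test, significant at p < 0.05.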

Rattus norvegicus [4] = assay: Compound administered perorally was evaluated for the conditioned avoidance response in rats
Rattus norvegicus [5] = assay: Compound administered perorally was evaluated for the conditioned avoidance response in rats; format: functional
Outline: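 Olac-Wistar rats (120-130 g) trained to cross a shuttle box on a 5-s buzzer, with mild shock if no response within 1 s after it ends. Only high-responders used. Groups of five were dosed orally in water or 0.5% carboxymethylcellulose 1 h 50 min before testing. After 10-min habituation they were tested 20 min. Blockade = shocks as % of stimuli presented.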

[6] = target: D(2) dopamine receptor (Bos taurus) (UniProt P20288); assay: Inhibition of [3H]spiperone binding to Dopamine receptor D2 from calf caudate
Rattus norvegicus [7] = species: Rattus norvegicus; assay: Compound behavior in rat; format: functional; set-up: unit not given here
Outline: (§3)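 Olac-Wistar rats (180-190 g), eight per group, dosed orally, front paws placed on a 1.5-cm rod 7 cm above the table. Tested at 0.5, 1, 1.5, 2, 3, 4 and 5 h, up to 20 min hold. Each animal's maximum score (0-5 by time held) was summed, giving a group maximum of 40.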

[8] = target: Muscarinic acetylcholine receptor; assay: Compound was evaluated for the inhibition of [3H]QNB binding to Muscarinic acetylcholine receptor from male Olac rat brain.
Rattus norvegicus [9] = assay: The compound was evaluated for the anticonflict behavior in male wistar rats as rate of responses (reward) following dose of 10 mg/kg po; format: functional; set-up: unit: responses/min
Outline: (§4)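 Male Wistar rats on 23-h food deprivation, water ad libitum, trained to lever-press for food on continuous reinforcement until stable. Compound or vehicle given orally in randomized sequence 60 min before testing. Responses/min were recorded in reward, timeout and conflict components. Differences from control were tested by Wilcoxon test.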

Rattus norvegicus [10] = assay: The compound was evaluated for the anticonflict behavior in male wistar rats as rate of responses (timeout) following dose of 2.5 mg/kg po; format: functional; outline: as §4
Rattus norvegicus [11] = assay: The compound was evaluated for the anticonflict behavior in male wistar rats as rate of responses (timeout) following dose of 0 mg/kg po; format: functional; outline: as §4
Rattus norvegicus [12] = assay: The compound was evaluated for the anticonflict behavior in male wistar rats as rate of responses (conflict) following dose of 10 mg/kg po; format: functional; set-up: unit: responses/min; outline: as §4
Rattus norvegicus [13] = assay: The compound was evaluated for the anticonflict behavior in male wistar rats as rate of responses (conflic) following dose of 20 mg/kg po; format: functional; set-up: unit: responses/min; outline: as §4
Rattus norvegicus [14] = assay: The compound was evaluated for the anticonflict behavior in male wistar rats as rate of responses (conflict) following dose of 5.0 mg/kg po; format: functional; set-up: unit: responses/min; outline: as §4
Mus musculus [15] = assay: Compound administered perorally was evaluated for the hypothermia (rectal temperature) in mice; format: functional; outline: as §2
Rattus norvegicus [16] = assay: The compound was evaluated for the anticonflict behavior in male wistar rats as rate of responses (timeout) following dose of 5.0 mg/kg po; format: functional; set-up: unit: responses/min; outline: as §4
Rattus norvegicus [17] = assay: The compound was evaluated for the anticonflict behavior in male wistar rats as rate of responses (reward) following dose of 5.0 mg/kg po; format: functional; set-up: unit: responses/min; outline: as §4
Rattus norvegicus [18] = assay: The compound was evaluated for the anticonflict behavior in male wistar rats as rate of responses (conflict) following dose of 0 mg/kg po; format: functional; set-up: unit: responses/min; outline: as §4
Rattus norvegicus [19] = assay: The compound was evaluated for the anticonflict behavior in male wistar rats as rate of responses (timeout) following dose of 20 mg/kg po; format: functional; set-up: unit: responses/min; outline: as §4
Rattus norvegicus [20] = assay: The compound was evaluated for the anticonflict behavior in male wistar rats as rate of responses (timeout) following dose of 10 mg/kg po; format: functional; set-up: unit: responses/min; outline: as §4
Rattus norvegicus [21] = assay: The compound was evaluated for the anticonflict behavior in male wistar rats as rate of responses (reward) following dose of 2.5 mg/kg po; format: functional; outline: as §4
Rattus norvegicus [22] = assay: The compound was evaluated for the anticonflict behavior in male wistar rats as rate of responses (reward) following dose of 20 mg/kg po; format: functional; set-up: unit: responses/min; outline: as §4
Rattus norvegicus [23] = assay: The compound was evaluated for the anticonflict behavior in male wistar rats as rate of responses (reward) following dose of 0 mg/kg po; format: functional; set-up: unit: responses/min; outline: as §4
Rattus norvegicus [24] = assay: The compound was evaluated for the anticonflict behavior in male wistar rats as rate of responses (conflict) following dose of 2.5 mg/kg po; format: functional; outline: as §4
Rattus norvegicus [25] = assay: The compound was evaluated for the anticonflict behavior in male wistar rats as rate of responses (reward) following dose of 40 mg/kg po; format: functional; outline: as §4
[26] = target: Muscarinic acetylcholine receptor; assay: Inhibition of [3H]QNB binding to muscarinic cholinergic receptor from male Olac rat brain.
Mus musculus [27] = assay: Compound administered perorally was evaluated for the dose below which no catalepsy was observed at any time period; format: functional; outline: as §1
[28] = target: D(2) dopamine receptor (Bos taurus) (UniProt P20288); assay: Inhibition of [3H]spiperone binding to dopamine receptor D2 from calf caudate
Rattus norvegicus [29] = species: Rattus norvegicus; assay: compound behavior in rat; format: functional; set-up: unit not given here; outline: as §3
Rattus norvegicus [30] = assay: The compound was evaluated for the anticonflict behavior in male wistar rats as rate of responses (timeout) following dose of 40 mg/kg po; format: functional; outline: as §4
Rattus norvegicus [31] = assay: The compound was evaluated for the anticonflict behavior in male wistar rats as rate of responses (conflict) following dose of 40 mg/kg po; format: functional; outline: as §4

| Structure (SMILES) | EDmin (Mus musculus [1]) [mg/kg] | EDmin (Mus musculus [2]) [mg/kg] | ED (Rattus norvegicus [3]) [mg/kg] | ED (Rattus norvegicus [5]) [mg/kg] | IC50 [6] [µM] | Activity (Rattus norvegicus [7]) | IC50 [8] [µM] | Activity (Rattus norvegicus [9]) | Activity (Rattus norvegicus [11]) | Activity (Rattus norvegicus [12]) | Activity (Rattus norvegicus [13]) | Activity (Rattus norvegicus [14]) | EDmin (Mus musculus [15]) [mg/kg] | Activity (Rattus norvegicus [16]) | Activity (Rattus norvegicus [17]) | Activity (Rattus norvegicus [18]) | Activity (Rattus norvegicus [19]) | Activity (Rattus norvegicus [20]) | Activity (Rattus norvegicus [22]) | Activity (Rattus norvegicus [23]) | also measured |
| --- | --- | --- | --- | --- | --- | --- | --- | --- | --- | --- | --- | --- | --- | --- | --- | --- | --- | --- | --- | --- | --- |
| CN1CCN(C2=Nc3cc(F)ccc3Nc3c2cnn3C)CC1 | >200 | 100 | >50 |  |  |  |  |  |  |  |  |  |  |  |  |  |  |  |  |  | ED (Rattus norvegicus [4]): >50 mg/kg |
| CC(C)n1cc2c(n1)Nc1ccc(F)cc1N=C2N1CCN(C)CC1 | 200 | 50 | 40 | 25 | 1.1 | >50 | 7.2 |  |  |  |  |  |  |  |  |  |  |  |  |  |  |
| CN1CCN(C2=Nc3ccccc3Nc3c2cnn3C)CC1 | >400 | >400 | >50 | >50 | 1500 | >50 | > 100 |  |  |  |  |  |  |  |  |  |  |  |  |  |  |
| CN1CCN(C2=Nc3cc(Br)ccc3Nc3nn(C)cc32)CC1 | 25 |  | >10 | >5 | 0.68 |  | > 10 | 23 | 2 | 5 | 4.1 | 2.6 | 12.5 | 6 | 22.1 | 0.5 | 4.4 | 8 | 14.1 | 18.7 | Activity (Rattus norvegicus [10]): 2.1; Activity (Rattus norvegicus [21]): 21.9; Activity (Rattus norvegicus [24]): 2.2 |
| CN1CCN(C2=Nc3cc(Cl)ccc3Nc3ccccc32)CC1 [CLOZAPINE] | 100 | 50 | 40 | 30 |  | 80 |  |  |  |  |  |  |  |  |  |  |  |  |  |  |  |
| CCCn1cc2c(n1)Nc1ccc(F)cc1N=C2N1CCN(C)CC1 | 200 | 25 | 50 | 40 | 0.18 | >50 | 16 |  |  |  |  |  |  |  |  |  |  |  |  |  |  |
| CN1CCN(C2=Nc3cc(F)ccc3Nc3nn(C)cc32)CC1 |  |  | >20 | 100 |  |  |  | 42.1 | 5.4 | 9.6 | 6.9 | 3.9 | 1.6 | 5.7 | 45.1 | 3 | 15.4 | 7.4 | 45.9 | 47.3 | Activity (Rattus norvegicus [25]): 48.3; IC50 [26]: 150 µM; EDmin (Mus musculus [27]): 50 mg/kg; IC50 [28]: 2.6 µM; Activity (Rattus norvegicus [29]): >100; Activity (Rattus norvegicus [30]): 15.4; Activity (Rattus norvegicus [31]): 10.1 |
| CN1CCN(C2=Nc3ccccc3Nc3nn(C)cc32)CC1 | 200 | 50 | >50 | >50 | 6.3 | 50 | 38 |  |  |  |  |  |  |  |  |  |  |  |  |  |  |
| Cc1ccc2c(c1)Nc1nn(C)cc1C(N1CCN(C)CC1)=N2 | >400 |  | >50 | >50 | 5.6 | >50 | > 100 |  |  |  |  |  | 200 |  |  |  |  |  |  |  |  |
| CNC1=Nc2ccc(Cl)cc2C(c2ccccc2)=[N+]([O-])C1 [CHLORDIAZEPOXIDE] |  |  |  |  |  |  |  | 68.8 | 1.4 | 4.2 | 3.3 | 1.9 |  | 2.2 | 70.8 | 0.6 | 3.7 | 3.4 | 54.3 | 70.2 |  |
| CN1CCN(C2=Nc3cc(Cl)ccc3Nc3nn(C)cc32)CC1 | 12.5 |  | >10 | 10 |  |  |  | 26.3 | 2.1 | 8.1 | 7.8 | 6 | 0.8 | 7.9 | 27.5 | 1.1 | 9.6 | 6.5 | 5.4 | 24.9 | Activity (Rattus norvegicus [10]): 9.3; Activity (Rattus norvegicus [25]): 14.1; IC50 [26]: 8.9 µM; IC50 [28]: 0.68 µM; Activity (Rattus norvegicus [29]): >25; Activity (Rattus norvegicus [21]): 24.9; Activity (Rattus norvegicus [30]): 4.6; Activity (Rattus norvegicus [24]): 5.6; Activity (Rattus norvegicus [31]): 4.8 |
